These results are taken from ChEMBL document CHEMBL1155615, “Bioactive saponins from Swartzia schomburgkii from the suriname rainforest” (J Nat Prod, 2000).

Test [1] relates to Saccharomyces cerevisiae. Kind of test: Antimicrobial activity against Saccharomyces cerevisiae J140. It is filed as functional.
For test [2], the system named is Saccharomyces cerevisiae. The test can be described thus: Antimicrobial activity against Saccharomyces cerevisiae I138. Format: functional.
The test system of test [3] is M109. Kind of test: Cytotoxicity against mouse M109 cells. It is filed as functional, cell-based. The method, boiled down:
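In vitro antitumor cytotoxicity assay using the murine Madison lung carcinoma line M-109.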

Test [4] relates to Saccharomyces cerevisiae. The test can be described thus: Antimicrobial activity against Saccharomyces cerevisiae I353. It is filed as functional.

The structures appear in SMILES notation. Converted amounts (≈) assume the structure as drawn.

For the molecule `CC1(C)CC[C@]2(C(=O)O)CC[C@]3(C)C(=CC[C@@H]4[C@@]5(C)CC[C@H](O[C@@H]6O[C@H](CO)[C@@H](O)[C@H](O[C@@H]7O[C@H](CO)[C@@H](O)[C@H](O)[C@H]7O)[C@H]6O)[C@@](C)(CO)[C@@H]5CC[C@]43C)[C@@H]2C1`, the values for the IC12 in test [1], in test [2] and in test [4] were 600 µg/mL, 400 µg/mL and 1000 µg/mL, respectively. Besides, the IC50 in test [3] amounted to 15.5 µg/mL (≈ 19.4 µM).

`CC1(C)CC[C@]2(C(=O)O)CC[C@]3(C)C(=CC[C@@H]4[C@@]5(C)CC[C@H](O[C@@H]6O[C@H](CO)[C@@H](O)[C@H](O)[C@H]6O[C@@H]6O[C@H](CO)[C@@H](O)[C@H](O)[C@H]6O)C(C)(C)[C@@H]5CC[C@]43C)[C@@H]2C1` [ACUTOSIDE A]: the IC12 came to 130 µg/mL in test [1], 75 µg/mL in test [2] and 110 µg/mL in test [4]. The IC50 in test [3] was determined as 28.7 µg/mL (≈ 36.7 µM).

In the case of `CC1(C)CC[C@]2(C(=O)O)CC[C@]3(C)C(=CC[C@@H]4[C@@]5(C)CC[C@H](O[C@@H]6O[C@H](CO)[C@@H](O)[C@H](O[C@@H]7O[C@H](CO)[C@@H](O)[C@H](O)[C@H]7O)[C@H]6O[C@@H]6OC[C@@H](O)[C@H](O)[C@H]6O)C(C)(C)[C@@H]5CC[C@]43C)[C@@H]2C1` [SWARTZIATRIOSIDE], the IC12 in test [1] is 260 µg/mL; in test [2], 120 µg/mL; in test [4] it was 430 µg/mL. Besides, the IC50 in test [3] turned out to be 24.3 µg/mL (≈ 26.6 µM).

For `CC1(C)CC[C@]2(C(=O)O)CC[C@]3(C)C(=CC[C@@H]4[C@@]5(C)CC[C@H](O[C@@H]6O[C@H](CO)[C@@H](O)[C@H](O)[C@H]6O)[C@@](C)(CO)[C@@H]5CC[C@]43C)[C@@H]2C1` [Hederagenin-3-O-beta-D-glucopyranoside], the IC12 was determined as 200 µg/mL in test [1], 125 µg/mL in test [2] and 280 µg/mL in test [4].

Regarding `CC1(C)CC[C@]2(C(=O)O)CC[C@]3(C)C(=CC[C@@H]4[C@@]5(C)CC[C@H](O[C@@H]6O[C@H](CO)[C@@H](O)[C@H](O[C@@H]7O[C@H](CO)[C@@H](O)[C@H](O)[C@H]7O)[C@H]6O[C@@H]6O[C@H](CO)[C@@H](O)[C@H](O)[C@H]6O)C(C)(C)[C@@H]5CC[C@]43C)[C@@H]2C1` [ANCHUSOSID 2], the IC12 was found to be 200 µg/mL in test [1], 120 µg/mL in test [2] and 270 µg/mL in test [4].
